Results published in ChEMBL document CHEMBL4706684, “Discovering High Potent Hsp90 Inhibitors as Antinasopharyngeal Carcinoma Agents through Fragment Assembling Approach” (J Med Chem, 2021).
Calls of active or inactive are those of the source. The calls are words filed in the database; no cut-off is given here.

Key:
[1] = tested on: HeLa; assay: Cytotoxicity in human HeLa cells assessed as reduction in cell viability incubated for 48 hrs by MTT assay; format: cell-based
Outline: (§1)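 Cells were seeded at 3 × 10³ cells per well and grown for 24 h at 37 °C in 5% CO₂. CNE2 was grown in RPMI 1640 and HeLa and HepG2 in DMEM, each with 10% FBS and 1% penicillin/streptomycin. Cells were exposed to 0−20 μM inhibitor for 48 h, with a DMSO solvent control. MTT (0.5 mg/mL) was then added for 3 h.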

[2] = tested on: HepG2; assay: Cytotoxicity in human HepG2 cells assessed as reduction in cell viability incubated for 48 hrs by MTT assay; format: cell-based; conditions: HepG2, 48 h; outline: as §1
[3] = tested on: CNE-2; assay: Cytotoxicity in human CNE-2 cells assessed as reduction in cell viability incubated for 48 hrs by MTT assay; format: cell-based; conditions: CNE-2, 48 h; outline: as §1
[4] = target: T1, Heat shock protein HSP 90-alpha (Homo sapiens, UniProt P07900); assay: Binding affinity to HSP90-alpha (unknown origin) expressed in Escherichia coli BL21 by SPR assay
[5] = target: T2, Heat shock protein HSP 90-beta (Homo sapiens, UniProt P08238); assay: Inhibition of HSP90-beta (unknown origin) expressed in Escherichia coli BL21 assessed as reduction in ATPase activity in presence of PEP, NADH and ATP by pyruvate kinase/lactic dehydrogenase based coupled enzyme assay
T2 sequence (P08238 whole entry): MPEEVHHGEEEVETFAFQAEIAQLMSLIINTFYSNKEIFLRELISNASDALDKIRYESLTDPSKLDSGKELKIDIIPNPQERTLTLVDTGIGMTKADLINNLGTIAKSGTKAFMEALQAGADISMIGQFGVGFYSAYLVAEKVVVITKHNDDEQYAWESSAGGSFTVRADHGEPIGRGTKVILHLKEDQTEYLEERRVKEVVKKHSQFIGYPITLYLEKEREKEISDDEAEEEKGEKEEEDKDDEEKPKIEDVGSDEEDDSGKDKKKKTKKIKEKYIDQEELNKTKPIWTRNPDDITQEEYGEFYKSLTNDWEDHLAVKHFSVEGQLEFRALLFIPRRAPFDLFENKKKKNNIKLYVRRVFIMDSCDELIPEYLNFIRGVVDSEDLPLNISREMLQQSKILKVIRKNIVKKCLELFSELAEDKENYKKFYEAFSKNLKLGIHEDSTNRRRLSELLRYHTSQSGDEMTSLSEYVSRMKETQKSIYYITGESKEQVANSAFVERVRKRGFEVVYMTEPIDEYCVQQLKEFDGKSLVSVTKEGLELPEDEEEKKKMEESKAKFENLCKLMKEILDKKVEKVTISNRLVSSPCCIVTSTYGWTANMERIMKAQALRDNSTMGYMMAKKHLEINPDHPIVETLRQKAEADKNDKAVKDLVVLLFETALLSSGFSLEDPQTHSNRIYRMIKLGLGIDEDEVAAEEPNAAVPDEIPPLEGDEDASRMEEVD

[6] = target: T2, Heat shock protein HSP 90-beta; assay: Binding affinity to HSP90-beta (unknown origin) expressed in Escherichia coli BL21 by SPR assay
[7] = target: T1, Heat shock protein HSP 90-alpha; assay: Inhibition of HSP90-alpha (unknown origin) expressed in Escherichia coli BL21 assessed as reduction in ATPase activity in presence of PEP, NADH and ATP by pyruvate kinase/lactic dehydrogenase based coupled enzyme assay

C=CCNC1=C2C[C@@H](C)C[C@H](OC)[C@H](O)[C@@H](C)/C=C(\C)[C@H](OC(N)=O)[C@@H](OC)/C=C\C=C(/C)C(=O)NC(=CC1=O)C2=O [TANESPIMYCIN] gave an IC50 [1] of 19.4 µM, an IC50 [2] of 8 µM and an IC50 [3] of 3.03 µM.
For COc1ccc(-c2cn(Cc3ccc(C(C)(C)C)cc3)nn2)cc1, the IC50 [1] was > 50 µM, the IC50 [2] was > 50 µM and the Kd [4] was 4.8 µM. It also gave an IC50 [5] of 5.6 µM, a Kd [6] of 4.8 µM and an IC50 [7] of 5.6 µM. For the same compound, the IC50 [3] was 4 µM.
For COc1ccc(-c2cn(Cc3cc(C(F)(F)F)cc(C(F)(F)F)c3)nn2)cc1, the IC50 [1] was 22.4 µM, the IC50 [2] was 18.1 µM and the Kd [4] was 3.1 µM. The IC50 [5] was 9.8 µM, the Kd [6] was 7 µM and the IC50 [7] was 6.2 µM. The IC50 [3] was 14.1 µM.
For CC(C)(C)c1ccc(Cn2cc(-c3ccc(O)cc3)nn2)c(O)c1, the IC50 [5] was > 40 µM, the IC50 [7] was > 40 µM and the IC50 [3] was > 20 µM.
CC(=O)c1ccc(-n2ccnc2)cc1 was tested, and the Activity [4] was “Active”.
Nc1cccs1 was tested, and the Activity [4] was “Active”.
With CC(C)(C)c1ccc(Cn2cc(-c3ccc(O)cc3[N+](=O)[O-])nn2)cc1 the IC50 [5] was 1.7 µM, the IC50 [7] was 1.7 µM and the IC50 [3] was 1.6 µM.
In the case of COc1ccc(-c2cn(Cc3ccc(C(C)(C)C)cc3)nn2)c(N)c1, the IC50 [5] is reported as > 40 µM, the IC50 [7] is reported as > 40 µM and the IC50 [3] is reported as > 20 µM.
For CC(C)(C)c1csc(N)n1, the Activity [4] was “Active”.
Nc1cc(-c2ccccc2)n[nH]1 was tested, and the Activity [4] was “Active”.
With CCSc1ccc(N)s1 the Activity [4] was “Active”.
For COc1ccc(-c2cn(Cc3ccc(C(C)(C)C)cc3)nn2)c([N+](=O)[O-])c1, the IC50 [5] was 5 µM, the IC50 [7] was 5 µM and the IC50 [3] was 1.6 µM.
O=C(O)c1csc(-c2ccc(Cl)cc2)n1 was tested, and the Activity [4] was “Active”.
With CC(C)(C)c1ccc(Cn2cc(-c3ccc(O)cc3N)nn2)cc1 the IC50 [5] was 14.6 µM, the IC50 [7] was 13.7 µM and the IC50 [3] was 1.6 µM.
In the case of CC(C)(C)c1ccc(Cn2cc(-c3ccc(O)cc3)nn2)cc1, the IC50 [5] is reported as 1.8 µM, the IC50 [7] is reported as 1.3 µM and the IC50 [3] is reported as 5.6 µM.
Work on COc1cc(-c2cn(Cc3ccc(C(C)(C)C)cc3)nn2)cc(OC)c1OC yielded an IC50 [5] of 2.7 µM, an IC50 [7] of 2.7 µM and an IC50 [3] of 1.8 µM.
For Cc1noc(N)c1C, the Activity [4] was “Active”.
